Converted amounts (≈) assume the structure as drawn. The source made the active and inactive calls. The calls are words filed in the database; no cut-off is given here.
Legend:
[1] = tested on: Escherichia coli; assay: Antibacterial activity against Escherichia coli ATCC 25922 assessed as inhibition of bacterial growth at 100 uM by broth microdilution method; type: functional, organism-based
In short: (§1)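 Broth microdilution per EUCAST, run in duplicate, for two independent experiments. Pure compounds came from 10 mM stocks in 20% DMSO, diluted with water, and were tested at a final 100 μM for growth inhibition. Controls were gentamycin at 0.03–32 μg/mL (positive) and 0.25% DMSO with growth medium (negative).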

[2] = tested on: Staphylococcus aureus; assay: Antibacterial activity against Staphylococcus aureus ATCC 25923 assessed as inhibition of bacterial growth at 100 uM by broth microdilution method; type: functional, organism-based; in short: as §1
[3] = tested on: Streptococcus agalactiae; assay: Antibacterial activity against Streptococcus agalactiae ATCC 12386 by broth microdilution method; type: functional
In short: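 MIC was found by EUCAST broth microdilution in duplicate over 12.5–125 μM, using compounds from 10 mM stocks in 20% DMSO diluted in water. OD600 was plotted as a concentration-effect curve, and MIC was taken as the concentration giving an OD600 of 0.05. Gentamycin at 0.03–32 μg/mL served as the positive control.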

[4] = tested on: Enterococcus faecalis; assay: Antibacterial activity against Enterococcus faecalis ATCC 29122 assessed as inhibition of bacterial growth at 100 uM by broth microdilution method; type: functional, organism-based; in short: as §1
[5] = tested on: Pseudomonas aeruginosa; assay: Antibacterial activity against Pseudomonas aeruginosa ATCC 27853 assessed as inhibition of bacterial growth at 100 uM by broth microdilution method; type: functional, organism-based; in short: as §1
[6] = tested on: Streptococcus agalactiae; assay: Antibacterial activity against Streptococcus agalactiae ATCC 12386 assessed as inhibition of bacterial growth at 100 uM by broth microdilution method
[7] = tested on: Streptococcus agalactiae; assay: Antibacterial activity against Streptococcus agalactiae ATCC 12386 assessed as inhibition of bacterial growth at 100 uM by broth microdilution method; type: functional, organism-based; in short: as §1

Row | MIC [3] | SMILES | Activity [1] | Activity [2] | Activity [3] | Activity [4] | Activity [5] | Activity [6] | Activity [7]
1 |  | CC(C)=CCC[C@H](C)[C@H]1CC[C@]2(C)C[C@H]3[C@@H]4[C@H](CC[C@@H]12)C(=O)N1CCOC41C[C@@]3(C)O (stereo partly specified) | inactive | inactive | inactive | inactive | inactive |  | 
2 | 86 µM (≈ 40.9 µg/mL) | CC(CCC[C@H](C)[C@H]1CC[C@]2(C)C[C@H]3C4=C(CC[C@@H]12)C(=O)N(CCO)[C@@H]4C[C@@]3(C)O)COC=O (stereo partly specified) | inactive | inactive |  | inactive | inactive | Active | Active
3 |  | CC(CCC[C@H](C)[C@H]1CC[C@]2(C)C[C@H]3C4=C(CC[C@@H]12)C(=O)N(CCO)[C@@H]4C[C@@]3(C)O)C(=O)O (stereo partly specified) | inactive | inactive | inactive | inactive | inactive |  | 
4 |  | CC(CO)CCC[C@H](C)[C@H]1CC[C@]2(C)C[C@H]3C4=C(CC[C@@H]12)C(=O)N(CCO)[C@@H]4C[C@@]3(C)O (stereo partly specified) | inactive | inactive | inactive | inactive | inactive |  | 
5 | 66 µM (≈ 28.2 µg/mL) | CC(C)=C/C=C\[C@H](C)[C@H]1CC[C@]2(C)C[C@H]3C4=C(CC[C@@H]12)C(=O)N(CCO)[C@@H]4C[C@@]3(C)O | inactive | inactive |  | inactive | inactive | Active | Active
6 |  | C/C(=C\CC[C@H](C)[C@H]1CC[C@]2(C)C[C@H]3C4=C(CC[C@@H]12)C(=O)N(CCO)[C@@H]4C[C@@]3(C)O)C(=O)O | inactive | inactive | inactive | inactive | inactive |  | 
7 | 64 µM (≈ 27.5 µg/mL) | CC(C)=CCC[C@H](C)[C@H]1CC[C@]2(C)C[C@H]3C4=C(CC[C@@H]12)C(=O)N(CCO)[C@@H]4C[C@@]3(C)O | inactive | inactive |  | inactive | inactive |  | Active
8 |  | C/C(=C\CC[C@H](C)[C@H]1CC[C@]2(C)C[C@H]3C4=C(CC[C@@H]12)C(=O)N(CCO)[C@@H]4C[C@@]3(C)O)CO | inactive | inactive | inactive | inactive | inactive |  | 

Row | SMILES | MIC [3] | Activity [1] | Activity [2] | Activity [3] | Activity [4] | Activity [5] | Activity [6] | Activity [7]
9 | CNC(C)[C@@H]1CC[C@@H](N)[C@@H](O[C@H]2[C@H](O)[C@@H](O[C@H]3OC[C@](C)(O)[C@H](NC)[C@H]3O)[C@H](N)C[C@@H]2N)O1.CN[C@@H]1[C@@H](O)[C@@H](O[C@@H]2[C@@H](O)[C@H](O[C@H]3O[C@H](C(C)N)CC[C@H]3N)[C@@H](N)C[C@H]2N)OC[C@]1(C)O.CN[C@@H]1[C@@H](O)[C@@H](O[C@@H]2[C@@H](O)[C@H](O[C@H]3O[C@H](CN)CC[C@H]3N)[C@@H](N)C[C@H]2N)OC[C@]1(C)O (stereo partly specified) | 3 µM |  |  |  |  |  |  | 

Source: ChEMBL document CHEMBL6121061, “Metabolomics-Guided Discovery of Bipolarolides H-O, New Ophiobolin-Type Sesterterpenes with Antibacterial Activity from the Marine-Derived Fungus Uzbekistanica storfjordensis sp. nov” (2025)
